In ChEMBL document CHEMBL1158007, “Steroidal glycosides from the bulbs of Allium jesdianum” (J Nat Prod, 1999) one finds IC50 and Activity data, which are given here for 3 molecules.

As a reminder, the IC50 is the concentration that inhibits the measured activity by half. Lower therefore signals inhibition by little substance.

Structures are written as SMILES. Active and inactive are the calls of the source. The rule behind the calls is not given here. Where only a bound is given, the exact number is not on record here.

The assay concerns HL-60. Nature of the assay: Cytotoxicity against human HL-60 cells after 72 hrs by MTT assay. Format: functional, cell-based. In a few lines: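 HL-60 cells grown in RPMI 1640 with 10% FBS, L-glutamine, penicillin and streptomycin, seeded at 3 × 10^4 cells/mL, and preincubated 24 h at 37 °C in 5% CO2. Sample in EtOH-H2O (1:1) added to a final 0.01-10 µg/mL, with vehicle-only controls, for 72 h. MTT added for 4 h, then formazan dissolved in DMSO and read at 550 nm. IC50 taken from the dose-response curve.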
On the technique in general: Tetrazolium assays rely on reduction of a dye to a coloured formazan, in cell work by metabolically active cells.

Under “HL-60, 72 h”, `C[C@@H]1CC[C@@]2(OC1)O[C@H]1C[C@H]3[C@@H]4C[C@H](O)[C@H]5C[C@@H](O[C@@H]6O[C@H](CO)[C@H](O[C@@H]7O[C@H](CO)[C@@H](O)[C@H](O[C@@H]8OC[C@@H](O)[C@H](O)[C@H]8O)[C@H]7O[C@@H]7O[C@H](CO)[C@@H](O)[C@H](O)[C@H]7O)[C@H](O)[C@H]6O)[C@H](O)C[C@]5(C)[C@H]4CC[C@]3(C)[C@H]1[C@@H]2C` had an IC50 above 10 µg/mL.
Turning to `CC(C)CC[C@H](O)[C@@H](C)[C@H]1[C@@H](O[C@@H]2O[C@H](CO)[C@@H](O)[C@H](O)[C@H]2O)C[C@H]2[C@@H]3CC=C4C[C@@H](O)C[C@@H](O[C@@H]5O[C@H](CO)[C@@H](O)[C@H](O)[C@H]5O)[C@]4(C)[C@H]3CC[C@]12C`, the result was inactive.
For `CC(C)CC[C@H](O)[C@@H](C)[C@H]1[C@@H](O[C@@H]2O[C@H](CO)[C@@H](O)[C@H](O)[C@H]2O)C[C@H]2[C@@H]3CC=C4C[C@@H](O)C[C@@H](O[C@@H]5O[C@@H](C)[C@H](O)[C@@H](O)[C@H]5O)[C@]4(C)[C@H]3CC[C@]12C`, the result was inactive.
